Measured values taken from ChEMBL document CHEMBL4138115, “An evaluation of Minor Groove Binders as anti-fungal and anti-mycobacterial therapeutics” (Eur J Med Chem, 2017).
≈ marks a conversion by molar mass, not a printed value. Calls of active or inactive are those of the source. The rule behind the calls is not given here.

Columns and labels:
Salmon testes DNA = assay: Binding affinity to wild type salmon sperm DNA assessed as change in melting temperature at 10 uM; assay type: nucleic-acid assay; details: Salmonidae
Trypanosoma congolense = assay: Antiparasitic activity against Trypanosoma congolense IL3000 after 69 hrs by Alamar blue assay; assay type: functional, organism-based; details: IL3000, 69 h
How it was run: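 Bloodstream-form IL3000 counted electronically and seeded at 1.25 × 10⁵ trypanosomes/ml into threefold serial compound dilutions. Kept 69 h at 34 °C, 5% CO₂, then resazurin (12.5 mg per 100 mL PBS) added for 3 h. Fluorescence ex 536/em 588 nm gives EC50. Three separate assay runs.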

Staphylococcus aureus = assay: Antibacterial activity against methicillin-resistant Staphylococcus aureus ATCC 43300 after 18 hrs by two-fold serial dilution assay; assay type: functional; details: ATCC 43300, 18 h
How it was run: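 MRSA ATCC 43300 grown overnight in cation-adjusted Mueller Hinton broth at 37 °C, diluted 40-fold, grown 1.5–3 h to mid-log. Inoculated at 5 × 10⁵ CFU/mL into two-fold compound dilutions (final 32–0.25 range). Incubated 18 h at 37 °C without shaking; OD600 read. Inhibition normalised to media-only and untreated-bacteria controls. MIC taken as lowest concentration giving ≥80% inhibition; duplicates (n = 2).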

Candida albicans = assay: Antifungal activity against Candida albicans ATCC 90028 after 24 hrs by resazurin dye-based two-fold serial dilution assay; assay type: functional; details: ATCC 90028, 24 h
Cryptococcus neoformans = assay: Antifungal activity against Cryptococcus neoformans ATCC 208821 after 24 hrs by resazurin dye-based two-fold serial dilution assay; assay type: functional
[1] = system: Trypanosoma brucei brucei; assay: Antiparasitic activity against Trypanosoma brucei brucei Lister 427 after 48 hrs by Alamar blue assay; assay type: functional, organism-based; details: Lister 427, 48 h
How it was run: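 Bloodstream-form Lister 427 in HMI-9 with 10% heat-inactivated FBS, counted by haemocytometer and seeded at 2 × 10⁴ cells/mL over serial compound dilutions. After 48 h at 37 °C, 5% CO₂, resazurin (0.49 mM solution in PBS) added for a further 24 h. Fluorescence ex 544/em 590 nm; EC50 from curve fit. Duplicates, at least three independent occasions.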

[2] = Lipophilicity of the compound assessed as retention time by HPLC method; assay type: physicochemical
How it was run: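 Reverse-phase C18 HPLC with water and acetonitrile, each containing 0.1% TFA. Gradient runs from 100% water to 100% acetonitrile over 1 h; lipophilicity reported as retention time in minutes.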

[3] = system: Mycobacterium tuberculosis; assay: Antimycobacterial activity against GFP labelled Mycobacterium tuberculosis H37Rv up to 14 days by fluorescence assay; assay type: functional
How it was run: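 GFP-labelled Mtb H37Rv at 1 × 10^5 CFU/well in 7H9 broth with 10% OADC and 25 kanamycin. Two-fold compound dilutions were tested. Incubated at 37 °C without shaking.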

[4] = Cytotoxicity against HEK293 cells reduction in cell viability after 20 hrs by resazurin dye based fluorescence assay; details: human
How it was run: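 HEK-293 cells at 4000 per well in DMEM with 10% FBS, exposed to two-fold dilutions from 32 to 0.25 (final) for 20 h at 37 °C, 5% CO₂. Resazurin added (100 final) for 3 h more; fluorescence ex 560/em 590 nm. CC50 is the concentration giving 50% cytotoxicity. Duplicates.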

Row | SMILES | ΔTm (Salmon testes DNA) [°C] | EC50 (Trypanosoma congolense) [µM] | MIC80 (Staphylococcus aureus) [mg/L] | MIC80 (Candida albicans) [mg/L] | MIC70 (Cryptococcus neoformans) [mg/L] | EC50 [1] [µM] | Retention_time [2] [min] | MIC99 [3] | CC50 at 20 h [4] [mg/L] | MIC99 ([3]; 336 h) [mg/L]
1 | CC(C)CCn1cc(NC(=O)c2cc(NC(=O)c3cc(NC(=N)N)cn3C)cn2C)cc1C(=O)NCCCN(C)C | 4 | 5.2 | > 32 | > 32 | 32 (≈ 56.5 µM) | 49 | 20.1 | inactive | > 32 | 
2 | CN(C)CCCNC(=O)c1cc(NC(=O)c2cc(NC(=O)c3cc(NC(=N)c4ccccc4)cn3C)cn2C)cn1C | 11 | 2.2 | > 32 | > 32 | >32 | > 100 | 17.8 | inactive |  | 
3 | CC(C)CCc1sc(NC(=O)c2cc(NC(=O)c3cc(NC(=N)c4cccc(Cl)c4)cn3C)cn2C)nc1C(=O)NCCCN(C)C | 5 | 5.6 | 2 (≈ 2.94 µM) | > 32 | 2 (≈ 2.94 µM) | 13 | 26.9 |  | 9.2 (≈ 13.5 µM) | 13 (≈ 19.1 µM)
4 | CC(=O)Nc1cc(C(=O)Nc2cc(C(=O)Nc3cc(C(=O)NCCCN(C)C)n(CCC(C)C)c3)n(C)c2)n(C)c1 | 3 | 6.5 | > 32 | > 32 | >32 | 54 | 22.8 | inactive |  | 
5 | COc1cccc(C(=N)Nc2cc(C(=O)Nc3cc(C(=O)Nc4cc(C(=O)NCCCN(C)C)n(CCC(C)C)c4)n(C)c3)n(C)c2)c1 | 5 | 1.4 | > 32 | > 32 | >32 | 24 | 23.8 | inactive | > 32 | 
6 | CC(C)CCn1cc(NC(=O)c2cc(NC(=O)c3cc(NC(=N)c4cnc5ccccc5c4)cn3C)cn2C)cc1C(=O)NCCCN(C)C | 17 | 0.82 | 32 (≈ 47.1 µM) | > 32 | 8 (≈ 11.8 µM) | 2.7 | 24.8 |  | 12 (≈ 17.7 µM) | 25 (≈ 36.8 µM)
7 | COc1cccc(C(=N)Nc2cc(C(=O)Nc3cc(C(=O)Nc4cc(C(=O)NCCCN(C)C)n(C)c4)n(C)c3)n(C)c2)c1 | 11 | 1.4 | > 32 | > 32 | >32 | 44 | 17.5 | inactive |  | 
8 | CC(=O)Nc1cc(C(=O)Nc2cc(C(=O)Nc3nc(C(=O)NCCCN(C)C)c(CCC(C)C)s3)n(C)c2)n(C)c1 | 4 | 9.1 | 16 (≈ 27.4 µM) | > 32 | 16 (≈ 27.4 µM) | 28 | 27.1 | inactive | > 32 | 
9 | COc1cccc(C(=N)Nc2cc(C(=O)Nc3cc(C(=O)Nc4nc(C(=O)NCCCN(C)C)c(CCC(C)C)s4)n(C)c3)n(C)c2)c1 | 7 | 5.8 | 1 (≈ 1.48 µM) | > 32 | 2 (≈ 2.96 µM) | 17 | 26.8 |  | > 32 | 25 (≈ 37 µM)
